Results published in ChEMBL document CHEMBL1134857, “The synthesis and biological evaluation of a novel series of antimicrobials of the oxazolidinone class” (Bioorg Med Chem Lett, 2002).
Values after ≈ are worked out from the molar mass of the structure shown.

Legend:
[1] = system: Staphylococcus aureus; assay: Minimum inhibitory concentration measured against Staphylococcus aureus; type: functional
[2] = system: Staphylococcus epidermidis; assay: Minimum inhibitory concentration measured against Staphylococcus epidermidis; type: functional
[3] = system: Enterococcus faecium; assay: Minimum inhibitory concentration measured against Enterococcus faecium; type: functional
[4] = system: Streptococcus pneumoniae; assay: Minimum inhibitory concentration measured against Streptococcus pneumoniae; type: functional
[5] = system: Moraxella catarrhalis; assay: Minimum inhibitory concentration measured against Moraxella catarrhalis; type: functional
[6] = biological target: T1, Amine oxidase [flavin-containing] B (Rattus norvegicus, UniProt P19643); assay: Inhibition of Monoamine oxidase B in rat primary hepatocytes; type: cell-based, Hepatocyte
T1 sequence (P19643 whole entry): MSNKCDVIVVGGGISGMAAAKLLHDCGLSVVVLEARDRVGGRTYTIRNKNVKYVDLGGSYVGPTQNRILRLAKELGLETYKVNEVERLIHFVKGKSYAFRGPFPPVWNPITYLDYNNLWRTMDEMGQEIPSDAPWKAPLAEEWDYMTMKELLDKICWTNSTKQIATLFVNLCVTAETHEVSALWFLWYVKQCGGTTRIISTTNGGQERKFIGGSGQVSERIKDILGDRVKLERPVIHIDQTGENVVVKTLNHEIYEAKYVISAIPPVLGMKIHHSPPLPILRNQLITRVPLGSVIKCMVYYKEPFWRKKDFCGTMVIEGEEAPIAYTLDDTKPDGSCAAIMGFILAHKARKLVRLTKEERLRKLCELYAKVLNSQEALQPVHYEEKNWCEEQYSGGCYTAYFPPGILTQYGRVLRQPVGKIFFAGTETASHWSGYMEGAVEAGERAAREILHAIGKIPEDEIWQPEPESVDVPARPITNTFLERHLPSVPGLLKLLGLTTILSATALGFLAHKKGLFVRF

[7] = species on record: Rattus norvegicus; assay: Inhibition of mitochondrial protein synthesis (MPS) in rat heart mitochondria; type: functional
In short: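 Rat heart mitochondria were incubated at 1 mg/mL protein (Bradford) in buffer with translation components (ADP, amino acids). Incorporation of S35 methionine was followed for 1 h at 30 °C, then quenched with cold 5% TCA/5 mM methionine. Triplicate aliquots were filtered, washed and counted. Compounds were tested at 6–7 concentrations, ≤1% organic. IC50 came from the linear portion of the percent-of-control curve, as the mean of ≥2 experiments.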

[8] = biological target: T1, Amine oxidase [flavin-containing] B; assay: Compound was evaluated for inhibition of Mono aminoxidase B in rat primary hepatocytes; type: cell-based, Hepatocyte

Row | MIC [1] [µg/mL] | MIC [2] [µg/mL] | MIC [3] [µg/mL] | MIC [4] [µg/mL] | MIC [5] [µg/mL] | IC50 [6] [µM] | IC50 [7] [µM] | Structure (SMILES) | IC50 [8] [µM]
1 | > 128 | > 128 | > 128 | 64 (≈ 127 µM) | 32 (≈ 63.3 µM) | – | – | COc1ccc(C(C)C)cc1/C(Br)=C/c1ccc(N2C[C@H](CNC(C)=O)OC2=O)cc1F | –
2 | 1 (≈ 2.36 µM) | 0.25 (≈ 0.591 µM) | 0.5 (≈ 1.18 µM) | 0.5 (≈ 1.18 µM) | 1 (≈ 2.36 µM) | – | – | CC(=O)NC[C@H]1CN(c2ccc(/C=C(\Br)c3ccco3)c(F)c2)C(=O)O1 | –
3 | 8 (≈ 16.3 µM) | 8 (≈ 16.3 µM) | 4 (≈ 8.14 µM) | 32 (≈ 65.1 µM) | > 128 | > 300 | 150 | COC(=O)c1cccc(/C(Br)=C/c2ccc(N3C[C@H](CNC(C)=O)OC3=O)cc2F)c1 | –
4 | 8 (≈ 21.4 µM) | 4 (≈ 10.7 µM) | 4 (≈ 10.7 µM) | 4 (≈ 10.7 µM) | 32 (≈ 85.7 µM) | – | – | CC(=O)NC[C@H]1CN(c2ccc(/C=C(/F)c3cccnc3)c(F)c2)C(=O)O1 | –
5 | 2 (≈ 4.21 µM) | 1 (≈ 2.1 µM) | 1 (≈ 2.1 µM) | 1 (≈ 2.1 µM) | 4 (≈ 8.42 µM) | – | – | CC(=O)NC[C@H]1CN(c2ccc(/C=C(\Br)c3cccc(C(C)=O)c3)c(F)c2)C(=O)O1 | –
6 | 8 (≈ 18.4 µM) | 2 (≈ 4.61 µM) | 1 (≈ 2.3 µM) | 1 (≈ 2.3 µM) | 16 (≈ 36.8 µM) | 186 | 14 | CC(=O)NC[C@H]1CN(c2ccc(/C=C(\Br)c3ccncc3)c(F)c2)C(=O)O1 | –
7 | 2 (≈ 4.46 µM) | 1 (≈ 2.23 µM) | 2 (≈ 4.46 µM) | 2 (≈ 4.46 µM) | 8 (≈ 17.8 µM) | – | – | CC(=O)NC[C@H]1CN(c2ccc(/C=C(\Br)c3cccc(N)c3)c(F)c2)C(=O)O1 | –
8 | 16 (≈ 34.9 µM) | 4 (≈ 8.73 µM) | 4 (≈ 8.73 µM) | 2 (≈ 4.36 µM) | 128 (≈ 279 µM) | > 150 | 36 | CC(=O)NC[C@H]1CN(c2ccc(/C=C(\Br)c3ccccc3C#N)c(F)c2)C(=O)O1 | –
9 | 2 (≈ 4.61 µM) | 1 (≈ 2.3 µM) | 2 (≈ 4.61 µM) | 1 (≈ 2.3 µM) | 8 (≈ 18.4 µM) | 121 | 12 | CC(=O)NC[C@H]1CN(c2ccc(/C=C(\Br)c3cccnc3)c(F)c2)C(=O)O1 | –
10 | 8 (≈ 17.2 µM) | 4 (≈ 8.62 µM) | 2 (≈ 4.31 µM) | 2 (≈ 4.31 µM) | 32 (≈ 68.9 µM) | – | – | COc1ccncc1/C(Br)=C/c1ccc(N2C[C@H](CNC(C)=O)OC2=O)cc1F | –
11 | 4 (≈ 10.7 µM) | 0.25 (≈ 0.67 µM) | 1 (≈ 2.68 µM) | 0.5 (≈ 1.34 µM) | 8 (≈ 21.4 µM) | 98 | 1.6 | CC(=O)NC[C@H]1CN(c2ccc(/C=C(\F)c3cccnc3)c(F)c2)C(=O)O1 | –
12 | 1 (≈ 2.18 µM) | 0.25 (≈ 0.544 µM) | < 0.125 | ≤ 0.125 | 2 (≈ 4.35 µM) | > 300 | 1.3 | CC(=O)NC[C@H]1CN(c2ccc(/C=C(\Br)c3cncc(C#N)c3)c(F)c2)C(=O)O1 | –

Further lines, the molecule ahead of its results:

Row | Structure (SMILES) | MIC [1] [µg/mL] | MIC [2] [µg/mL] | MIC [3] [µg/mL] | MIC [4] [µg/mL] | MIC [5] [µg/mL] | IC50 [6] [µM] | IC50 [7] [µM] | IC50 [8] [µM]
13 | CC(=O)NC[C@H]1CN(c2ccc(/C=C\F)c(F)c2)C(=O)O1 | 8 (≈ 27 µM) | 8 (≈ 27 µM) | 8 (≈ 27 µM) | 2 (≈ 6.75 µM) | 32 (≈ 108 µM) | – | – | –
14 | CC(=O)NC[C@H]1CN(c2ccc(/C=C(\Br)c3cccc(C(N)=O)c3)c(F)c2)C(=O)O1 | 4 (≈ 8.4 µM) | 4 (≈ 8.4 µM) | 2 (≈ 4.2 µM) | 4 (≈ 8.4 µM) | 16 (≈ 33.6 µM) | – | – | –
15 | CC(=O)NC[C@H]1CN(c2ccc(/C=C(\Br)c3cccc(NC(C)=O)c3)c(F)c2)C(=O)O1 | 4 (≈ 8.16 µM) | 2 (≈ 4.08 µM) | 2 (≈ 4.08 µM) | 2 (≈ 4.08 µM) | 64 (≈ 131 µM) | – | – | –
16 | CC(=O)NC[C@H]1CN(c2ccc(/C=C/c3cncc(C#N)c3)c(F)c2)C(=O)O1 | 4 (≈ 10.5 µM) | 2 (≈ 5.26 µM) | 2 (≈ 5.26 µM) | 16 (≈ 42.1 µM) | 16 (≈ 42.1 µM) | > 300 | 9.4 | –
17 | CC(=O)NC[C@H]1CN(c2ccc(/C=C(\F)S(=O)(=O)c3ccccc3)c(F)c2)C(=O)O1 | 8 (≈ 18.3 µM) | 8 (≈ 18.3 µM) | 8 (≈ 18.3 µM) | 8 (≈ 18.3 µM) | 64 (≈ 147 µM) | – | – | –
18 | CC(=O)NC[C@H]1CN(c2ccc(/C=C(\F)c3cccc(C=O)c3)c(F)c2)C(=O)O1 | 1 (≈ 2.5 µM) | 0.5 (≈ 1.25 µM) | 1 (≈ 2.5 µM) | 4 (≈ 9.99 µM) | 64 (≈ 160 µM) | > 300 | 9.9 | –
19 | CC(=O)NC[C@H]1CN(c2ccc(/C=C(\F)c3cnc(N)nc3)c(F)c2)C(=O)O1 | 16 (≈ 41.1 µM) | 4 (≈ 10.3 µM) | 8 (≈ 20.5 µM) | 8 (≈ 20.5 µM) | 32 (≈ 82.2 µM) | – | – | –
20 | CC(=O)NC[C@H]1CN(c2ccc(/C=C(\Br)c3cccc(C=O)c3)c(F)c2)C(=O)O1 | 0.5 (≈ 1.08 µM) | 0.25 (≈ 0.542 µM) | 0.5 (≈ 1.08 µM) | 1 (≈ 2.17 µM) | 1 (≈ 2.17 µM) | > 300 | 33 | –
21 | CC(=O)NC[C@H]1CN(c2ccc(/C=C(\Br)c3ccc(C(C)=O)s3)c(F)c2)C(=O)O1 | 1 (≈ 2.08 µM) | 0.5 (≈ 1.04 µM) | 0.5 (≈ 1.04 µM) | 0.5 (≈ 1.04 µM) | 2 (≈ 4.16 µM) | – | – | –
22 | CC(=O)NC[C@H]1CN(c2ccc(/C=C(\Br)c3c(C)oc[n+]3C)c(F)c2)C(=O)O1 | 32 | 16 | 32 | 8 | 64 | 21 | 54 | –
23 | CC(=O)NC[C@H]1CN(c2ccc(/C=C/c3cccnc3)c(F)c2)C(=O)O1 | 4 (≈ 11.3 µM) | 2 (≈ 5.63 µM) | 2 (≈ 5.63 µM) | 16 (≈ 45 µM) | 16 (≈ 45 µM) | 59 | 7.8 | –
24 | CC(=O)NC[C@H]1CN(c2ccc(/C=C(\Br)c3ccc(C(C)=O)cc3)c(F)c2)C(=O)O1 | 64 (≈ 135 µM) | 64 (≈ 135 µM) | 32 (≈ 67.3 µM) | 1 (≈ 2.1 µM) | 128 (≈ 269 µM) | – | – | –
25 | CC(=O)NC[C@H]1CN(c2ccc(/C=C(\F)c3nnn(C)n3)c(F)c2)C(=O)O1 | 8 (≈ 21.1 µM) | 1 (≈ 2.64 µM) | 4 (≈ 10.6 µM) | 2 (≈ 5.29 µM) | 32 (≈ 84.6 µM) | > 300 | 4.9 | –
26 | CC(=O)NC[C@H]1CN(c2ccc(/C=C(\F)c3nccs3)c(F)c2)C(=O)O1 | 2 (≈ 5.27 µM) | 2 (≈ 5.27 µM) | 2 (≈ 5.27 µM) | 2 (≈ 5.27 µM) | 8 (≈ 21.1 µM) | < 9.4 | – | –
27 | CC(=O)NC[C@H]1CN(c2ccc(/C=C(\Br)c3ccc(C#N)cc3)c(F)c2)C(=O)O1 | 4 (≈ 8.73 µM) | 1 (≈ 2.18 µM) | 2 (≈ 4.36 µM) | 0.5 (≈ 1.09 µM) | > 128 | > 150 | 76 | –
28 | CC(=O)NC[C@H]1CN(c2ccc(/C=C(\F)c3cccc(C(C)=O)c3)c(F)c2)C(=O)O1 | 0.5 (≈ 1.21 µM) | 1 (≈ 2.41 µM) | 2 (≈ 4.83 µM) | 1 (≈ 2.41 µM) | > 128 | > 300 | 69 | –
29 | CC(=O)NC[C@H]1CN(c2ccc(/C=C(\F)c3cccc(C#N)c3)c(F)c2)C(=O)O1 | > 128 | 128 (≈ 322 µM) | > 128 | 2 (≈ 5.03 µM) | > 128 | > 300 | > 300 | –
30 | CC(=O)NC[C@H]1CN(c2ccc(/C=C(\F)c3cncnc3)c(F)c2)C(=O)O1 | 2 (≈ 5.34 µM) | 1 (≈ 2.67 µM) | 2 (≈ 5.34 µM) | 1 (≈ 2.67 µM) | 4 (≈ 10.7 µM) | 475 | – | –
31 | CC(=O)NC[C@H]1CN(c2ccc(/C=C(\Br)c3cccc(C#N)c3)c(F)c2)C(=O)O1 | 0.25 (≈ 0.546 µM) | 0.125 (≈ 0.273 µM) | 0.125 (≈ 0.273 µM) | 0.25 (≈ 0.546 µM) | 1 (≈ 2.18 µM) | > 150 | 24 | –
32 | CC(=O)NC[C@H]1CN(c2ccc(/C=C(\F)c3cncc(C#N)c3)c(F)c2)C(=O)O1 | 1 (≈ 2.51 µM) | 0.5 (≈ 1.26 µM) | 1 (≈ 2.51 µM) | ≤ 0.125 | 4 (≈ 10 µM) | > 300 | < 0.1 | –
33 | CC(=O)NC[C@H]1CN(c2ccc(/C=C(\Br)c3cccc(CO)c3)c(F)c2)C(=O)O1 | 2 (≈ 4.32 µM) | 1 (≈ 2.16 µM) | 0.5 (≈ 1.08 µM) | 1 (≈ 2.16 µM) | 4 (≈ 8.63 µM) | > 150 | 8 | –
34 | CC(=O)NC[C@H]1CN(c2ccc(/C=C(\Br)c3ccccc3)c(F)c2)C(=O)O1 | 16 (≈ 36.9 µM) | 16 (≈ 36.9 µM) | 16 (≈ 36.9 µM) | 2 (≈ 4.62 µM) | 128 (≈ 295 µM) | < 9.4 | > 300 | –
35 | CC(=O)NC[C@H]1CN(c2ccc(N3CCOCC3)c(F)c2)C(=O)O1 [LINEZOLID] | – | 1 (≈ 2.96 µM) | 2 (≈ 5.93 µM) | – | 4 (≈ 11.9 µM) | – | 12 | 17
